≈ marks a conversion by molar mass, not a printed value. Calls of active or inactive are those of the source. The rule behind the calls is not given here.
Columns and labels:
Cutibacterium acnes [1] = experiment: Antimicrobial activity against Propionibacterium acnes NCTC 737 after 48 hrs; format: functional; conditions: NCTC 737, 48 h
In short: (§1)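 MIC by dilution in nutrient broth. Anaerobic organisms were incubated in an anaerobic cabinet. Controls were the same organisms incubated without test compound.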

Staphylococcus aureus [2] = experiment: Antimicrobial activity against Staphylococcus aureus ATCC 6538 after 24 hrs; format: functional; conditions: ATCC 6538, 24 h; in short: as §1
Staphylococcus aureus [3] = experiment: Antimicrobial activity against Staphylococcus aureus H1 after 24 hrs; format: functional; in short: as §1
Staphylococcus aureus [4] = experiment: Antimicrobial activity against Staphylococcus aureus K1 after 24 hrs; format: functional; in short: as §1
Cutibacterium acnes [5] = experiment: Antimicrobial activity against Propionibacterium acnes C5 after 48 hrs; format: functional; in short: as §1
Staphylococcus aureus [6] = experiment: Antimicrobial activity against methicillin-resistant Staphylococcus aureus C3 after 24 hrs; format: functional; in short: as §1
Clostridioides difficile [7] = experiment: Antimicrobial activity against Clostridium difficile Z229 after 48 hrs; format: functional
In short: (§2)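 Anaerobes incubated in an anaerobic cabinet for broth MIC determination. Drug-free incubations of the same organisms served as controls. Value is the minimum inhibitory concentration.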

Staphylococcus aureus [8] = experiment: Antimicrobial activity against methicillin-resistant Staphylococcus aureus E1 after 24 hrs; format: functional; in short: as §1
Cutibacterium acnes [9] = experiment: Antimicrobial activity against Propionibacterium acnes B5 after 48 hrs; format: functional; in short: as §2
[10] = test system: Staphylococcus epidermidis; experiment: Antimicrobial activity against Staphylococcus epidermidis 9 after 24 hrs; format: functional; in short: as §1
[11] = test system: Staphylococcus epidermidis; experiment: Antimicrobial activity against Staphylococcus epidermidis NCTC 11047 after 24 hrs; format: functional; conditions: NCTC 11047, 24 h; in short: as §1
Clostridioides difficile [12] = experiment: Antimicrobial activity against Clostridium difficile Z162 after 48 hrs; format: functional; in short: as §2
Cutibacterium acnes [13] = experiment: Antimicrobial activity against Propionibacterium acnes C3 after 48 hrs; format: functional; in short: as §1
Staphylococcus aureus [14] = experiment: Antimicrobial activity against methicillin-resistant Staphylococcus aureus A1 after 24 hrs; format: functional; in short: as §1
Clostridioides difficile [15] = experiment: Antimicrobial activity against Clostridium difficile O27 after 48 hrs; format: functional; in short: as §2
Clostridioides difficile [16] = experiment: Antimicrobial activity against Clostridium difficile NCTC 11204 after 48 hrs; format: functional; conditions: NCTC 11204, 48 h; in short: as §2
[17] = test system: Staphylococcus epidermidis; experiment: Antimicrobial activity against Staphylococcus epidermidis 4 after 24 hrs; format: functional; in short: as §1
Candida albicans = experiment: Antimicrobial activity against Candida albicans; format: functional, organism-based
[18] = test system: Trichophyton mentagrophytes; experiment: Antimicrobial activity against Trichophyton mentagrophytes; format: functional, organism-based
Streptococcus pyogenes = experiment: Antimicrobial activity against Streptococcus pyogenes; format: functional, organism-based
Staphylococcus aureus [19] = experiment: Antimicrobial activity against Micrococcus pyogenes; format: functional, organism-based
Escherichia coli = experiment: Antimicrobial activity against Escherichia coli; format: functional, organism-based
Bacillus subtilis = experiment: Antimicrobial activity against Bacillus subtilis; format: functional, organism-based

Compound	MIC (Cutibacterium acnes [1]) [µg/mL]	MIC (Staphylococcus aureus [2]) [µg/mL]	MIC (Staphylococcus aureus [3]) [µg/mL]	MIC (Staphylococcus aureus [4]) [µg/mL]	MIC (Cutibacterium acnes [5]) [µg/mL]	MIC (Staphylococcus aureus [6]) [µg/mL]	MIC (Clostridioides difficile [7]) [µg/mL]	MIC (Staphylococcus aureus [8]) [µg/mL]	MIC (Cutibacterium acnes [9]) [µg/mL]	MIC [10] [µg/mL]	MIC [11] [µg/mL]	MIC (Clostridioides difficile [12]) [µg/mL]	MIC (Cutibacterium acnes [13]) [µg/mL]	MIC (Staphylococcus aureus [14]) [µg/mL]	MIC (Clostridioides difficile [15]) [µg/mL]	MIC (Clostridioides difficile [16]) [µg/mL]	MIC [17] [µg/mL]	also measured
CC(C)(C)NC(=S)N/N=C/c1ccc([N+](=O)[O-])o1	64 (≈ 237 µM)	64 (≈ 237 µM)	> 256	64 (≈ 237 µM)	16 (≈ 59.2 µM)	> 256	16 (≈ 59.2 µM)	> 256	32 (≈ 118 µM)	> 256	128 (≈ 474 µM)	128 (≈ 474 µM)	16 (≈ 59.2 µM)	> 256	> 256	128 (≈ 474 µM)	> 256	
CC(C)NC(=S)N/N=C/C=C/c1ccco1	32 (≈ 135 µM)	> 256	> 256	> 256	64 (≈ 270 µM)	> 256	128 (≈ 539 µM)	> 256	> 256	> 256	> 256	> 256	1 (≈ 4.21 µM)	> 256	64 (≈ 270 µM)	> 256	> 256	
CNC(=S)N/N=C/C=C/c1ccc([N+](=O)[O-])o1	16 (≈ 62.9 µM)	32 (≈ 126 µM)	16 (≈ 62.9 µM)	> 256	64 (≈ 252 µM)	64 (≈ 252 µM)	16 (≈ 62.9 µM)	64 (≈ 252 µM)	1 (≈ 3.93 µM)	64 (≈ 252 µM)	32 (≈ 126 µM)	32 (≈ 126 µM)	1 (≈ 3.93 µM)	64 (≈ 252 µM)	32 (≈ 126 µM)	64 (≈ 252 µM)	32 (≈ 126 µM)	
CCNC(=S)N/N=C/C=C/c1ccco1	16 (≈ 71.7 µM)	> 256	> 256	> 256	32 (≈ 143 µM)	> 256	64 (≈ 287 µM)	> 256	> 256	> 256	> 256	> 256	32 (≈ 143 µM)	> 256	64 (≈ 287 µM)	> 256	> 256	
CC(C)(C)NC(=S)N/N=C/C=C/c1ccc([N+](=O)[O-])o1	16 (≈ 54 µM)	> 256	64 (≈ 216 µM)	32 (≈ 108 µM)	16 (≈ 54 µM)	> 256	64 (≈ 216 µM)	> 256	32 (≈ 108 µM)	> 256	> 256	128 (≈ 432 µM)	8 (≈ 27 µM)	> 256	64 (≈ 216 µM)	> 256	> 256	
CC(C)NC(=S)N/N=C/c1ccc([N+](=O)[O-])o1	64 (≈ 250 µM)	64 (≈ 250 µM)	128 (≈ 499 µM)	> 256	64 (≈ 250 µM)	> 256	128 (≈ 499 µM)	> 256	> 256	> 256	64 (≈ 250 µM)	> 256	32 (≈ 125 µM)	> 256	64 (≈ 250 µM)	> 256	> 256	
CC(C)(C)NC(=S)N/N=C/C=C/c1ccco1	64 (≈ 255 µM)	> 256	> 256	> 256	1 (≈ 3.98 µM)	> 256	64 (≈ 255 µM)	> 256	64 (≈ 255 µM)	> 256	> 256	> 256	4 (≈ 15.9 µM)	> 256	64 (≈ 255 µM)	> 256	> 256	
CNC(=S)N/N=C/C=C/c1ccco1	32 (≈ 153 µM)	> 256	> 256	> 256	1 (≈ 4.78 µM)	> 256	128 (≈ 612 µM)	> 256	32 (≈ 153 µM)	> 256	> 256	> 256	16 (≈ 76.5 µM)	> 256	64 (≈ 306 µM)	> 256	128 (≈ 612 µM)	
CNC(=S)N/N=C/c1ccc([N+](=O)[O-])o1	16 (≈ 70.1 µM)	64 (≈ 280 µM)	64 (≈ 280 µM)	128 (≈ 561 µM)	64 (≈ 280 µM)	> 256	64 (≈ 280 µM)	64 (≈ 280 µM)	64 (≈ 280 µM)	128 (≈ 561 µM)	16 (≈ 70.1 µM)	> 256	16 (≈ 70.1 µM)	64 (≈ 280 µM)	64 (≈ 280 µM)	> 256	32 (≈ 140 µM)	
CN[C@H](CC(C)C)C(=O)N[C@H]1C(=O)N[C@@H](CC(N)=O)C(=O)N[C@H]2C(=O)N[C@H]3C(=O)N[C@H](C(=O)N[C@H](C(=O)O)c4cc(O)cc(O)c4-c4cc3ccc4O)[C@H](O)c3ccc(c(Cl)c3)Oc3cc2cc(c3O[C@@H]2O[C@H](CO)[C@@H](O)[C@H](O)[C@H]2O[C@H]2C[C@](C)(N)[C@H](O)[C@H](C)O2)Oc2ccc(cc2Cl)[C@H]1O [VANCOMYCIN]	0.5 (≈ 0.345 µM)	1.5 (≈ 1.04 µM)													0.75 (≈ 0.518 µM)	0.5 (≈ 0.345 µM)		
CCNC(=S)N/N=C/c1ccc([N+](=O)[O-])o1	16 (≈ 66 µM)	32 (≈ 132 µM)	16 (≈ 66 µM)	64 (≈ 264 µM)	32 (≈ 132 µM)	64 (≈ 264 µM)	8 (≈ 33 µM)	64 (≈ 264 µM)	32 (≈ 132 µM)	64 (≈ 264 µM)	32 (≈ 132 µM)	128 (≈ 528 µM)	2 (≈ 8.26 µM)	64 (≈ 264 µM)	64 (≈ 264 µM)	64 (≈ 264 µM)	32 (≈ 132 µM)	Activity (Candida albicans): Active; Activity [18]: Active; Activity (Streptococcus pyogenes): Active; Activity (Staphylococcus aureus [19]): Active; Activity (Escherichia coli): Active; Activity (Bacillus subtilis): Active
CC(C)NC(=S)N/N=C/C=C/c1ccc([N+](=O)[O-])o1	32 (≈ 113 µM)	> 256	256 (≈ 907 µM)	> 256	64 (≈ 227 µM)	> 256	64 (≈ 227 µM)	> 256	32 (≈ 113 µM)	> 256	64 (≈ 227 µM)	> 256	32 (≈ 113 µM)	> 256	64 (≈ 227 µM)	> 256	64 (≈ 227 µM)	

From ChEMBL document CHEMBL1141626, “Thiosemicarbazones active against Clostridium difficile” (2008)
